Test results from ChEMBL document CHEMBL4699398, “The synthesis and biological evaluation of sanguinarine derivatives as anti-non-small cell lung cancer agents” (RSC Med Chem, 2020).
Active and inactive are the calls of the source. The rule behind the calls is not given here.

Experiments:
A549 [1] = assay: Induction of cell cycle arrest in human A549 cells assessed as accumulation in G0/G1 phase at 1 uM incubated for 24 hrs by […] propidium iodide staining based flow cytometry (reference value: 63.11 %); format: functional
NCI-H1975 [2] = assay: Induction of cell cycle arrest in human H1975 cells assessed as accumulation in G0/G1 phase at 1 uM incubated for 24 hrs by […] propidium iodide staining based flow cytometry (reference value: 62.86 %); format: functional
A549 [3] = assay: Induction of cell cycle arrest in human A549 cells assessed as accumulation in G0/G1 phase at 3 uM incubated for 24 hrs by […] propidium iodide staining based flow cytometry (reference value: 63.11 %); format: functional
NCI-H1975 [4] = assay: Induction of cell cycle arrest in human H1975 cells assessed as accumulation in S phase at 0.3 uM incubated for 24 hrs by […] propidium iodide staining based flow cytometry (reference value: 14.13 %); format: functional
NCI-H1975 [5] = assay: Induction of cell cycle arrest in human H1975 cells assessed as accumulation in S phase at 1 uM incubated for 24 hrs by […] propidium iodide staining based flow cytometry (reference value: 14.13 %); format: functional
A549 [6] = assay: Induction of cell cycle arrest in human A549 cells assessed as accumulation in G2/M phase at 0.3 uM incubated for 24 hrs by […] propidium iodide staining based flow cytometry (reference value: 22.46 %); format: functional
NCI-H1975 [7] = assay: Induction of cell cycle arrest in human H1975 cells assessed as accumulation in G2/M phase at 0.3 uM incubated for 24 hrs by […] propidium iodide staining based flow cytometry (reference value: 21.00 %); format: functional
NCI-H1975 [8] = assay: Induction of cell cycle arrest in human H1975 cells assessed as accumulation in G2/M phase at 1 uM incubated for 24 hrs by […] propidium iodide staining based flow cytometry (reference value: 21.00 %); format: functional
A549 [9] = assay: Induction of apoptosis in human A549 cells assessed as early apoptotic cells at 0.3 uM after 48 hrs by Annexin V-FITC/7-AAD staining based flow cytometric method (reference value: 3.26 %); format: functional
A549 [10] = assay: Induction of apoptosis in human A549 cells assessed as late apoptotic cells at 0.3 uM after 48 hrs by Annexin V-FITC/7-AAD staining based flow cytometric method (reference value: 2.94 %); format: functional
A549 [11] = assay: Induction of apoptosis in human A549 cells assessed as necrotic cells at 0.3 uM after 48 hrs by Annexin V-FITC/7-AAD staining based flow cytometric method (reference value: 0.70 %); format: functional
A549 [12] = assay: Induction of apoptosis in human A549 cells assessed as viable cells at 1 uM after 48 hrs by Annexin V-FITC/7-AAD staining based flow cytometric method (reference value: 93.10 %); format: functional; details: read-out: Activity
A549 [13] = assay: Induction of apoptosis in human A549 cells assessed as late apoptotic cells at 1 uM after 48 hrs by Annexin V-FITC/7-AAD staining based flow cytometric method (reference value: 2.94 %); format: functional
A549 [14] = assay: Induction of apoptosis in human A549 cells assessed as viable cells at 3 uM after 48 hrs by Annexin V-FITC/7-AAD staining based flow cytometric method (reference value: 93.10 %); format: functional; details: read-out: Activity
A549 [15] = assay: Induction of apoptosis in human A549 cells assessed as early apoptotic cells at 3 uM after 48 hrs by Annexin V-FITC/7-AAD staining based flow cytometric method (reference value: 3.26 %); format: functional
A549 [16] = assay: Induction of apoptosis in human A549 cells assessed as necrotic cells at 3 uM after 48 hrs by Annexin V-FITC/7-AAD staining based flow cytometric method (reference value: 0.70 %); format: functional
NCI-H1975 [17] = assay: Induction of apoptosis in human H1975 cells assessed as late apoptotic cells at 0.3 uM after 48 hrs by Annexin V-FITC/7-AAD staining based flow cytometric method (reference value: 4.63 %); format: functional
NCI-H1975 [18] = assay: Induction of apoptosis in human H1975 cells assessed as necrotic cells at 0.3 uM after 48 hrs by Annexin V-FITC/7-AAD staining based flow cytometric method (reference value: 0.85 %); format: functional
NCI-H1975 [19] = assay: Induction of apoptosis in human H1975 cells assessed as early apoptotic cells at 1 uM after 48 hrs by Annexin-V-FITC/7-AAD staining based flow cytometric method (reference value: 6.50 %); format: functional
NCI-H1975 [20] = assay: Induction of apoptosis in human H1975 cells assessed as necrotic cells at 3 uM after 48 hrs by Annexin V-FITC/7-AAD staining based flow cytometric method (reference value: 0.85 %); format: functional
A549 [21] = assay: Induction of apoptosis in human A549 cells assessed as increase in cleaved PARP level at 0.1 to 3 uM after 24 hrs by Western blot analysis; format: functional, cell-based; details: dose microM 0.1-3, time 24.0 hrs
Outline: (§1)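 After treatment, cells harvested and lysed in RIPA buffer; equal protein loaded on 12% SDS-PAGE and transferred to PVDF; blocked in 5% milk 2 h at room temperature; primary antibodies (AKT, p-AKT, cleaved caspase-3, cleaved caspase-9, PARP; GAPDH loading control) overnight at 4 °C; HRP secondaries 2 h at room temperature; chemiluminescent detection.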

NCI-H1975 [22] = assay: Induction of apoptosis in human H1975 cells assessed as increase in cleaved PARP level at 0.1 to 3 uM after 24 hrs by Western blot analysis; format: functional, cell-based; details: dose microM 0.1-3, time 24.0 hrs; outline: as §1
A549 [23] = assay: Induction of apoptosis in human A549 cells assessed as increase in cleaved caspase-3 level at 0.1 to 3 uM incubated for 24 hrs by Western blot analysis; format: functional, cell-based; details: dose microM 0.1-3, time 24.0 hrs; outline: as §1
NCI-H1975 [24] = assay: Induction of apoptosis in human H1975 cells assessed as increase in cleaved caspase-3 level at 0.1 to 3 uM incubated for 24 hrs by Western blot analysis; format: functional, cell-based; details: dose microM 0.1-3, time 24.0 hrs; outline: as §1
A549 [25] = assay: Induction of apoptosis in human A549 cells assessed as increase in Akt level at 0.1 to 3 uM incubated for 24 hrs by Western blot analysis; format: functional, cell-based; details: dose microM 0.1-3, time 24.0 hrs; outline: as §1
NCI-H1975 [26] = assay: Induction of apoptosis in human H1975 cells assessed as increase in Akt level at 0.1 to 3 uM incubated for 24 hrs by Western blot analysis; format: functional, cell-based; details: dose microM 0.1-3, time 24.0 hrs; outline: as §1
A549 [27] = assay: Induction of apoptosis in human A549 cells assessed as increase in ROS production incubated for 20 mins by DCFH-DA staining based flow cytometry analysis; format: functional, cell-based; details: dose microM 0.3-3, time 20.0 min
Outline: (§2)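 At 20 min after compound treatment, cells washed in PBS and loaded with 10 μM DCFH-DA in phenol red-free DMEM for 30 min at 37 °C in the dark; washed three times with PBS; DCF fluorescence of ROS-positive cells measured by flow cytometry with excitation at 488 nm.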

NCI-H1975 [28] = assay: Induction of apoptosis in human H1975 cells assessed as increase in ROS production incubated for 20 mins by DCFH-DA staining based flow cytometry analysis; format: functional, cell-based; details: dose microM 0.3-3, time 20.0 min; outline: as §2
A549 [29] = assay: Antiproliferative activity against human A549 cells assessed as inhibition of cell growth incubated for 72 hrs by CCK-8 assay; details: A549, 72 h
NCI-H1975 [30] = assay: Antiproliferative activity against human H1975 cells assessed as inhibition of cell growth incubated for 72 hrs by CCK-8 assay; details: NCI-H1975, 72 h

Q: With `CN1c2c(ccc3cc4c(cc23)OCO4)-c2ccc3c(c2C1N1CCOCC1)OCO3` (stereo not given) as the compound, how does the Activity (A549 [1]) read?
A: 70.03%

Q: And the Activity (NCI-H1975 [2])?
A: 67.32%

Q: What about the Activity (A549 [3]) of the same compound?
A: 71.21%

Q: And the Activity (NCI-H1975 [4])?
A: 14.07%

Q: And the Activity (NCI-H1975 [5])?
A: 12.43%

Q: What about the Activity (A549 [6]) of the same compound?
A: 20.27%

Q: And the Activity (NCI-H1975 [7])?
A: 23.51%

Q: And the Activity (NCI-H1975 [8])?
A: 19.67%

Q: What about the Activity (A549 [9]) of the same compound?
A: 4.92%

Q: What about the Activity (A549 [10]) of the same compound?
A: 6.92%

Q: What about the Activity (A549 [11]) of the same compound?
A: 8.73%

Q: What about the viability at 1 µM (A549 [12]) of the same compound?
A: 78.3%

Q: What about the Activity (A549 [13]) of the same compound?
A: 9.4%

Q: And the viability at 3 µM (A549 [14])?
A: 0.71%

Q: What about the Activity (A549 [15]) of the same compound?
A: 3.91%

Q: What about the Activity (A549 [16]) of the same compound?
A: 1.65%

Q: And the Activity (NCI-H1975 [17])?
A: 5.55%

Q: What about the Activity (NCI-H1975 [18]) of the same compound?
A: 0.98%

Q: And the Activity (NCI-H1975 [19])?
A: 10.59%

Q: What about the Activity (NCI-H1975 [20]) of the same compound?
A: 4.59%

Q: And the Activity (A549 [21])?
A: Active

Q: And the Activity (NCI-H1975 [22])?
A: Active

Q: What about the Activity (A549 [23]) of the same compound?
A: Active

Q: What about the Activity (NCI-H1975 [24]) of the same compound?
A: Active

Q: What about the Activity (A549 [25]) of the same compound?
A: Active

Q: And the Activity (NCI-H1975 [26])?
A: Active

Q: What about the Activity (A549 [27]) of the same compound?
A: Dose-dependent effect

Q: And the Activity (NCI-H1975 [28])?
A: Dose-dependent effect

Q: What about the IC50 (A549 [29]) of the same compound?
A: 1.79 µM

Q: And the IC50 (NCI-H1975 [30])?
A: 1.16 µM
